Measured values collected from several papers.
Effect on: binding
CDK4 with cyclin D1: Cyclin-dependent kinase 4, with cyclin D1 (CDK4, Homo sapiens, UniProt P11802)
CDK4 with cyclin D3: Cyclin-dependent kinase 4, with cyclin D3 (CDK4, Homo sapiens, UniProt P11802)
CDK4: Cyclin-dependent kinase 4 (CDK4, Homo sapiens, UniProt P11802)

Cc1ccc(NC(=O)c2ccnc(C(F)(F)F)c2)cc1-c1cc(OCCO)nc(N2CCOCC2)c1
remaining binding (CDK4 with cyclin D1; 1 µM): 97%

COc1ccc2oc(-c3ccc4nc(N)oc4c3)c/c(=N\c3ccccc3NC(=O)CCN)c2c1
remaining binding (CDK4 with cyclin D3; 1 µM): 93%

Cc1cc(S(=O)(=O)N[C@H]2CC[C@H](CN3CCN(c4ccc(C5CCC(=O)NC5=O)cc4F)CC3)CC2)ccc1Nc1ncc(C(F)(F)F)c(N2CCC[C@](C)(O)C2)n1 (stereo partly drawn)
remaining binding (CDK4 with cyclin D3; competition with immobilised ligand; 1 µM): 52%

CCCCC(=O)Nc1ccc(-c2ccc3ncn(CCC)c(=O)c3c2)cn1
remaining binding (CDK4 with cyclin D3; competition with immobilised ligand; 0.5 µM): 95%

C[C@]1(O)CCCN(c2nc(Nc3ccc(S(=O)(=O)N[C@H]4CC[C@H](CN5CCN(c6ccc(C7CCC(=O)NC7=O)cc6F)CC5)CC4)cc3F)ncc2C(F)(F)F)C1 (stereo partly drawn)
remaining binding (CDK4; competition with immobilised ligand; 1 µM): 97%

CN1CCN(C(=O)c2ccc(NC(=O)Nc3ccc(N(C)c4ccnc(Nc5ccc(CS(C)(=O)=O)cc5)n4)cc3)cc2)CC1
remaining binding (CDK4 with cyclin D1; 1 µM): 77%

C1=C/COCc2cc(ccc2OCCN2CCCC2)Nc2nccc(n2)-c2cccc(c2)COC/1
remaining binding (CDK4; 0.1 µM): 99%

COc1ccc2[nH]c3c4[nH]c5ccc(OC)cc5c4c4c(c3c2c1)C(=O)NC4=O
remaining binding (CDK4; 1 µM): 100%

CNS(=O)(=O)c1ccc(Nc2ncc(C(F)(F)F)c(N3CCC[C@](C)(O)C3)n2)c(C)c1
remaining binding (CDK4 with cyclin D3; competition with immobilised ligand; 1 µM): 33%
